Source: ChEMBL document CHEMBL1121891, “Structure--activity relationship in cinnamamides. 3. Synthesis and anticonvulsant activity evaluation of some derivatives of (E)- and (Z)-m-(trifluoromethyl)cinnamamide” (J Med Chem, 1981)
Active and inactive are the calls of the source. No cut-off for these calls is given here.

Tests used:
[1] = test system: Mus musculus; test: Compound was evaluated for positional passivity after peroral administration; type: functional
Procedure, shortened: (§1)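 Irwin observational test in fasted male albino mice given oral suspensions in 0.5% methocel by gavage. Doses were 25, 50, 100, 200, 400 and 800 mg/kg, with signs checked up to 6 h. The value is the dose giving 50% of maximal effect, interpolated graphically from the log dose/peak effect curve.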

[2] = Lethal dose after peroral administration; type: toxicity, organism-based; conditions: mouse, in vivo, po
[3] = test system: Mus musculus; test: Compound was evaluated for loss of righting reflex after peroral administration; type: functional; procedure, shortened: as §1
[4] = test system: Mus musculus; test: Compound was evaluated for anticonvulsant activity in mouse after peroral administration; Not checked; type: functional, organism-based
[5] = test system: Mus musculus; test: Locomotor activity reduction after peroral administration; type: functional; procedure, shortened: as §1
[6] = test system: Mus musculus; test: Compound was evaluated for anticonvulsant activity in mouse after peroral administration.; type: functional; conditions: po
Procedure, shortened: (§2)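 Male albino mice (Icem-CET, SPF Caw), 17–22 g, fasted 9 h; compounds suspended in 0.5% methocel and given by gavage at 0.2 mL/10 g. Antagonism of pentylenetetrazole seizures was scored in groups of 20 per dose, at four or five doses per compound. ED50 was derived by probit analysis with p = 0.05 fiducial limits. Inactives were tested at a single screening dose.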

[7] = test system: Mus musculus; test: Compound was evaluated for anticonvulsant activity in mouse after peroral administration; IA is Inactive at the screening dose; type: functional, organism-based; procedure, shortened: as §2
[8] = test system: Mus musculus; test: Compound was evaluated for minimum effective dose of clonic-type convulsions after peroral administration; E denotes absent from 25-800 mg/Kg; type: functional, organism-based
Procedure, shortened: (§3)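 Fasted male albino mice received oral suspensions in 0.5% methocel by gavage at 25–800 mg/kg during Irwin-type behavioral observation, followed up to 6 h. The value is the minimum effective dose producing clonic-type convulsions.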

[9] = test system: Mus musculus; test: Compound was evaluated for tremors after peroral administration; E denotes absent from 25-800 mg/Kg; type: functional, organism-based; procedure, shortened: as §1
[10] = test system: Mus musculus; test: Compound was evaluated for positional passivity after peroral administration; E denotes absent from 25-800 mg/Kg; type: functional, organism-based; procedure, shortened: as §1
[11] = test system: Mus musculus; test: Compound was evaluated for tremors after peroral administration; type: functional; procedure, shortened: as §1
[12] = test system: Mus musculus; test: Compound was evaluated for positional passivity after peroral administration; H denotes absent from 25-800 mg/Kg; type: functional, organism-based; procedure, shortened: as §1
[13] = test system: Mus musculus; test: Compound was evaluated for anticonvulsant activity in mouse after peroral administration; IA is inactive at screening dose; type: functional, organism-based; procedure, shortened: as §2
[14] = test system: Mus musculus; test: Compound was evaluated for minimum effective dose of clonic-type convulsions after peroral administration; type: functional; conditions: po, read-out: MED; procedure, shortened: as §3
[15] = test system: Mus musculus; test: Compound was evaluated for anticonvulsant activity in mouse after peroral administration; inactive at screening dose 100 mg/kg; type: functional, organism-based; set-up: dose 100 mg/kg; procedure, shortened: as §2

`C=CCNC(=O)/C(C)=C(\C)c1cccc(C(F)(F)F)c1` gave a Passivity [1] of 350 mg/kg, an LD50 [2] of 400 mg/kg and a Reflex [3] of 140 mg/kg. The ED50 [4] was “Not checked” and the Locomotor activity [5] was 150 mg/kg.

For `C/C(C(=O)NC1CC1)=C(/C)c1ccc(Cl)cc1`, the ED50 [6] was 11.4 mg/kg, the Passivity [1] was >800 mg/kg and the LD50 [2] was 300 mg/kg. The Reflex [3] was 150 mg/kg and the Locomotor activity [5] was 350 mg/kg.

For `C=CCNC(=O)/C=C/c1ccccc1`, the ED50 [6] was 52.4 mg/kg, the Passivity [1] was 280 mg/kg and the LD50 [2] was 300 mg/kg. The Reflex [3] was 150 mg/kg and the Locomotor activity [5] was 150 mg/kg.

With `C/C(C(N)=O)=C(/C)c1cccc(C(F)(F)F)c1` the Passivity [1] was 85 mg/kg, the LD50 [2] was 200 mg/kg and the Reflex [3] was 25 mg/kg. The ED50 [7] was “inactive” and the Locomotor activity [5] was 100 mg/kg.

Work on `NC(=O)/C=C/c1cccc(C(F)(F)F)c1` yielded an ED50 [6] of 23.2 mg/kg, a Passivity [1] of 200 mg/kg and an LD50 [2] of 600 mg/kg. It also gave a Reflex [3] of 70 mg/kg and a Locomotor activity [5] of 70 mg/kg.

For `C/C(C(=O)NC1CC1)=C(\C)c1cccc(C(F)(F)F)c1`, the ED50 [6] was 65.5 mg/kg, the MED [8] was “Absent” and the Tremors [9] was “Absent”. The LD50 [2] was > 800 mg/kg, the Passivity [10] was “Absent” and the Locomotor activity [5] was 800 mg/kg.

For `C=CCNC(=O)/C=C(\C)c1ccccc1`, the ED50 [6] was 65.8 mg/kg, the Passivity [1] was 250 mg/kg and the LD50 [2] was 450 mg/kg. The Reflex [3] was 150 mg/kg and the Locomotor activity [5] was 150 mg/kg.

With `C=CCNC(=O)/C(C)=C/c1ccccc1` the ED50 [6] was 53.8 mg/kg, the Passivity [1] was 280 mg/kg and the LD50 [2] was 600 mg/kg. For the same compound, the Reflex [3] was 150 mg/kg and the Locomotor activity [5] was 200 mg/kg.

In the case of `C/C(C(N)=O)=C(\C)c1cccc(C(F)(F)F)c1`, the ED50 [6] is reported as 32.2 mg/kg, the MED [8] is reported as “Absent” and the Passivity [1] is reported as 250 mg/kg. The Tremors [9] was “Absent”, the LD50 [2] was 600 mg/kg and the Locomotor activity [5] was 180 mg/kg.

`C=CCNC(=O)/C(C)=C(\C)c1ccccc1` gave an ED50 [6] of 67 mg/kg, a Passivity [1] of 300 mg/kg and a Reflex [3] of 250 mg/kg. It also gave a Locomotor activity [5] of 130 mg/kg.

`C/C(=C\c1cccc(C(F)(F)F)c1)C(=O)NC1CC1` showed an ED50 [6] of 24.1 mg/kg, a Passivity [1] of 400 mg/kg and an LD50 [2] of 700 mg/kg. For the same compound, the Reflex [3] was 150 mg/kg and the Locomotor activity [5] was 120 mg/kg.

For `CCC1(c2ccccc2)C(=O)N=C([O-])NC1=O.[Na+]` (stereo unspecified) [PHENOBARBITAL SODIUM], the ED50 [6] was 6.1 mg/kg, the Passivity [1] was 180 mg/kg and the Reflex [3] was 110 mg/kg. For the same compound, the Locomotor activity [5] was 180 mg/kg.

`C#CCNC(=O)/C(C)=C(\C)c1cccc(C(F)(F)F)c1` showed an ED50 [6] of 25.1 mg/kg, a Passivity [1] of 180 mg/kg and an LD50 [2] of 170 mg/kg. For the same compound, the Reflex [3] was 110 mg/kg and the Locomotor activity [5] was 80 mg/kg.

Compound `C/C(=C\c1cccc(C(F)(F)F)c1)C(N)=O` has an ED50 [6] of 22.4 mg/kg, a Passivity [1] of 250 mg/kg and an LD50 [2] of 800 mg/kg. The Reflex [3] was 150 mg/kg and the Locomotor activity [5] was 50 mg/kg.

Compound `C/C(C(=O)NC1CC1)=C(/C)c1cccc(C(F)(F)F)c1` has an ED50 [6] of 17.4 mg/kg, a Passivity [1] of 180 mg/kg and an LD50 [2] of 140 mg/kg. It also gave a Reflex [3] of 100 mg/kg and a Locomotor activity [5] of 80 mg/kg.

For `C/C(C(=O)NC1CC1)=C(\C)c1ccc(Cl)cc1`, the ED50 [6] was 36.3 mg/kg, the MED [8] was “Absent” and the Reflex [11] was 600 mg/kg. For the same compound, the Passivity [10] was “Absent” and the Locomotor activity [5] was 170 mg/kg.

For `O=C1NC(=O)C(c2ccccc2)(c2ccccc2)N1` [PHENYTOIN], the ED50 [6] was 9.11 mg/kg, the Passivity [12] was “inactive” and the Reflex [3] was 250 mg/kg. It also gave a Locomotor activity [5] of 150 mg/kg.

For `C/C(C(N)=O)=C(\C)c1ccccc1`, the MED [8] was “Absent”, the Passivity [1] was 800 mg/kg and the Tremors [9] was “Absent”. For the same compound, the LD50 [2] was > 800 mg/kg, the ED50 [13] was “inactive” and the Locomotor activity [5] was 400 mg/kg.

Work on `C/C(C(N)=O)=C(/C)c1ccc(Cl)cc1` yielded an ED50 [6] of 20.9 mg/kg, a Passivity [1] of 300 mg/kg and an LD50 [2] of 550 mg/kg. The Reflex [3] was 150 mg/kg and the Locomotor activity [5] was 200 mg/kg.

In the case of `C/C(C(=O)NC1CC1)=C(\C)c1ccc(Br)cc1`, the ED50 [6] is reported as 52.4 mg/kg, the MED [8] is reported as “Absent” and the Passivity [1] is reported as 450 mg/kg. For the same compound, the Tremors [9] was “Absent”, the LD50 [2] was 600 mg/kg and the Locomotor activity [5] was 300 mg/kg.

For `C=CCNC(=O)/C(C)=C(\C)c1ccc(Cl)cc1`, the ED50 [6] was 18.6 mg/kg, the Passivity [1] was 90 mg/kg and the LD50 [2] was 300 mg/kg. It also gave a Reflex [3] of 70 mg/kg and a Locomotor activity [5] of 70 mg/kg.

With `C#CCNC(=O)/C(C)=C(\C)c1ccc(Cl)cc1` the ED50 [6] was 10.6 mg/kg, the Passivity [1] was 400 mg/kg and the Reflex [3] was 200 mg/kg. For the same compound, the Locomotor activity [5] was 60 mg/kg.

`C/C(C(=O)NC1CC1)=C(/C)c1ccccc1` gave an ED50 [6] of 55.9 mg/kg, a Passivity [1] of 250 mg/kg and an LD50 [2] of 500 mg/kg. It also gave a Reflex [3] of 150 mg/kg and a Locomotor activity [5] of 100 mg/kg.

Work on `C/C(C(=O)NC1CC1)=C(\C)c1ccccc1` yielded an LD50 [2] of 600 mg/kg, a minimal effective dose [14] of 400 mg/kg and a Reflex [11] of 300 mg/kg. For the same compound, the ED50 [15] was “inactive”, the Passivity [10] was “Absent” and the Locomotor activity [5] was 400 mg/kg.

Work on `O=C(/C=C/c1cccc(C(F)(F)F)c1)NC1CC1` yielded an ED50 [6] of 9.6 mg/kg, a Passivity [1] of 400 mg/kg and an LD50 [2] of 700 mg/kg. The Reflex [3] was 100 mg/kg and the Locomotor activity [5] was 100 mg/kg.
